Compound activity deposited in PubChem by The Scripps Research Institute Molecular Screening Center.
Sampled rows, rich in hits. Any-hit rate of the full collection: about 1.8%.
NPY Y1 blocker = blocks the human neuropeptide Y Y1 receptor; P25929; HEK293-CNG Y1 cells, membrane potential fluorescence; NPY at EC95, then isoproterenol; inhibition, % at 3.6 µM; actives 1% (n = 200,000);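 active = inhibition above the campaign mean inhibition of all tested compounds plus 3 SD, cut at about 20% in these data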;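 note: 0% = DMSO wells given NPY plus isoproterenol and 100% = isoproterenol alone without NPY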
Target sequence (P25929 whole entry, looked up): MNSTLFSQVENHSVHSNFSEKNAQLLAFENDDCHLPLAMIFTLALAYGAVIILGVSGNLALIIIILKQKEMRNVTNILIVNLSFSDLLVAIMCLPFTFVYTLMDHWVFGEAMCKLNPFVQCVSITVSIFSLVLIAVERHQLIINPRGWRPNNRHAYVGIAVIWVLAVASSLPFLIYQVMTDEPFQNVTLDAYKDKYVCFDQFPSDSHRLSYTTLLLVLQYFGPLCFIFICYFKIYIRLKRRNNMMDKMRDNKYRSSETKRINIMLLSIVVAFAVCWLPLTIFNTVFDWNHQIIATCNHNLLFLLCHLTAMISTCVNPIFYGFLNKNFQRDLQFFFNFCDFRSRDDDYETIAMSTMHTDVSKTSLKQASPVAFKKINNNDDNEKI
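Material: HEK293 Y1/CNG channel cell line; also added: NPY (25 nM), isoproterenol (1 µM), Ro 20-1724 (25 µM); doses: one concentration, 3.6 µM, in 0.4% DMSO; schedule: compound incubation 1 h at room temperature, readout 45 min post-stimulation; technique: membrane potential fluorescence; measure: fluorescence ratio normalized to % inhibition between controls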
NPY-Y2 antag = NPY-Y2 (human) receptor antagonism; P49146; NPY-Y2 expressing cells, antagonist mode; inhibition, % at 2.7 µM; actives 0.99% (n = 140,000); AID 793; in the data active = inhibition above about 17%;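 note: 0% = vehicle with agonist challenge and 100% = reference antagonist with challenge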
NPY2 pot ag = human NPY-Y2 potentiation or agonism, primary screen; activation, % at 3.6 µM; actives 0.45% (n = 220,000); AID 1359; cells expressing NPY-Y2, potentiator/agonist read-out; in the data active = activation above about 27%;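 note: cells stimulated with NPY near EC25 plus isoproterenol at EC100; 0% = vehicle plus submaximal agonist and 100% = vehicle plus saturating agonist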
NPY-Y1 PAM-ag = potentiates or activates human NPY-Y1 receptor | NPY-Y1 expressing cells, potentiator/agonist activation | actives 0.37% (n = 220,000) | activation, % at 3.6 µM | AID 1304; in the data active = activation above about 33%, passing the limit was not always enough;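 note: cells stimulated with NPY at EC10 then isoproterenol at EC100; 0% = low agonist plus stimulus and 100% = saturating agonist plus stimulus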
NPY-Y1 antag ct = counter-screen for NPY-Y2 antagonists: human NPY-Y1 antagonism | shares compounds with NPY-Y2 antag | cell-based NPY-Y1 antagonism counterscreen | inhibition, % at 3.6 µM | actives 19% (n = 710); in the data active = inhibition above about 20%;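 note: cells challenged with NPY then isoproterenol with cAMP sensed through a CNG channel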
NPY-Y2 ant conf = confirmation of human neuropeptide Y receptor Y2 antagonists | shares compounds with NPY-Y2 antag | actives 32% (n = 710) | AID 1257 | inhibition, % at 2.8 µM | HEK293 NPY-Y2 CNG channel, membrane potential fluorescence;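 active = mean inhibition of triplicate wells above the hit cutoff set in the primary screen, cut at about 17% in these data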;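 note: 0% = DMSO with NPY challenge and 100% = BIIE0246 high control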
Numbers without * were called inactive; nt = no result given.

SMILES	NPY Y1 blocker	NPY-Y2 antag	NPY2 pot ag	NPY-Y1 PAM-ag	NPY-Y1 antag ct	NPY-Y2 ant conf
O=C1CCC(C(=O)OCc2ccccc2)N1 (stereo unspecified)	5.9	1.2	-21.1	1.1	nt	nt
COc1ccccc1-n1c(-c2ccccc2)c[nH]c1=S	-2.0	nt	4.9	2.3	nt	nt
O=C(CCCC(=O)OCC(F)(F)C(F)F)Nc1ccccc1F	6.8	nt	2.5	-6.5	nt	nt
c1csc(CNc2nc(-c3cccs3)nc3ccccc23)c1	1.7	nt	9.7	-10.8	nt	nt
Cc1ncc([N+](=O)[O-])n1Cc1ccc(Br)cc1	1.7	nt	2.9	12.5	nt	nt
CNC(=S)N/N=C/c1ccccc1Cl	4.2	19.2*	-2.5	-16.0	2.3	1.2
CCOP(=O)(OCC)C(NC(=O)c1cc([N+](=O)[O-])cc([N+](=O)[O-])c1)C(F)(F)F (stereo unspecified)	-6.7	nt	-3.0	2.4	nt	nt
COc1ccc(/C=C(/NC(=O)c2ccccc2)c2nc3ccccc3[nH]2)cc1OC	-4.0	2.2	-6.5	6.6	nt	nt
COc1ccc(C(=O)NC(=S)Nc2ccc(NC(=O)c3ccco3)cc2)cc1[N+](=O)[O-]	1.8	18.9*	9.5	8.5	51.6*	87.8*
CC(C)(C)n1nnnc1C(c1cccnc1)N(Cc1ccccc1)Cc1ccco1 (stereo unspecified)	18.3	17.5*	-4.0	-0.9	5.9	2.5
OC12CCCCC1C(c1ccc3c(c1)OCO3)N(Cc1ccccc1F)CC2 (stereo unspecified)	4.1	18.2*	-7.3	-35.0	16.7	8.9
O=c1[nH][nH]c(=O)n1-c1ccccc1	2.6	nt	1.1	18.1	nt	nt
COc1ccc(NC(=O)CCCc2c[nH]c3ccccc23)cc1OC	0.5	1.4	-3.1	-6.0	nt	nt
CCOC(=O)/C(C#N)=C(\O)c1ccc(NC(=O)c2ccc([N+](=O)[O-])cc2)cc1	nt	nt	-8.3	3.1	nt	nt
O=C(/C=C/c1ccccc1)/C=C/c1ccccc1	-1.6	3.2	-5.7	3.0	nt	nt
CNc1ccccc1C(C)(C)c1cc(-c2ccc(F)cc2)no1	-8.8	3.5	18.9	34.0	nt	nt
COc1ccc(C(=O)Nc2cccc(C)c2)cc1S(=O)(=O)N1CCOCC1	1.9	6.3	6.0	-0.4	nt	nt
N#Cc1c(NCCCO)nc(-c2ccccc2)c2c1CCCC2	-5.7	0.2	21.1	23.2	nt	nt
Cc1nn(C(C)(C)C)c(OC(=O)c2ccc(Br)o2)c1Sc1ccccc1	6.2	18.0*	9.9	7.8	5.4	16.2
CCc1cccc(CC)c1NC(=O)c1ccccc1CCc1ccccc1	2.0	18.7*	-6.2	-48.4	28.2*	16.9
O=C(CCNC(=O)Cn1ccc2ccccc2c1=O)NCCc1ccc(Cl)cc1	-4.1	-0.6	14.7	-0.2	nt	nt
CC(C)(C)NC(=O)C(c1ccc(F)cc1)N(Cc1ccco1)C(=O)Cn1nnc(-c2cccs2)n1 (stereo unspecified)	5.5	23.6*	-16.9	-54.4	11.5	11.8
COc1ccccc1CN(C(=O)c1ccco1)C(C(=O)NC1CCCC1)c1ccncc1 (stereo unspecified)	9.8	-2.1	9.9	-4.4	nt	nt
O=C(Nc1ccc2c(c1)OCO2)c1nn(-c2ccccc2)c(=O)c2ccccc12	-2.3	17.2*	-19.0	-35.2	10.6	9.0
COC(=O)c1ccc(OC)c(CSc2nnc(COc3ccc(Cl)cc3)o2)c1	8.6	26.8*	-4.5	-31.2	24.7*	19.1*
SMILES	NPY Y1 blocker	NPY-Y2 antag	NPY2 pot ag	NPY-Y1 PAM-ag	NPY-Y1 antag ct	NPY-Y2 ant conf
CC(=O)C1C(c2ccc(Br)cc2)C2C(C)=NN=C2CC1(C)O (stereo unspecified)	6.2	8.1	10.3	18.2	nt	nt
Cc1c(NC(=O)c2ccc(COc3ccc4ccccc4c3)o2)c(=O)n(-c2ccccc2)n1C	8.0	18.1*	-4.3	-10.6	14.5	8.9
N=c1c(C(=O)NCc2ccco2)cc2c(=O)n3ccccc3nc2n1Cc1ccccc1	8.3	23.6*	1.9	5.3	13.5	12.3
CCOc1nc(SCCOc2ccc(Cl)cc2Cl)nc(N(C)C)n1	10.2	19.8*	-15.8	-39.0	20.0	44.0*
COc1ccc(C2Nc3ccccc3C(=O)N2Cc2ccco2)cc1COc1ccc(F)cc1 (stereo unspecified)	19.6	21.7*	-20.6	-49.8	9.6	8.8
Cc1ccc(C(C(=O)NC2CCCCC2)N(Cc2ccco2)C(=O)Cc2c[nH]c3ccccc23)o1 (stereo unspecified)	13.8	18.8*	-5.3	-4.6	13.4	10.8
